Results as given in ChEMBL document CHEMBL6109036, “Azo derivatives of monoterpenes as anti-Helicobacter pylori agents: from synthesis to structure-based target investigation” (RSC Med Chem, 2025).
Converted amounts (≈) assume the structure as drawn.

Experiments:
Type in all cases: functional
Helicobacter pylori [1] = assay: Anti-bacterial activity against Helicobacter pylori Clinical isolate F1 measured after 72 hrs incubation by modified broth dilution method
Helicobacter pylori [2] = assay: Bactericidal activity against Helicobacter pylori Clinical isolate F1 measured after 72 hrs of incubation under microaerophilic conditions by modified broth dilution method; conditions: read-out: MBC99.9
How it was run: (§1)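 H. pylori (NCTC 11637, F1, 23, F4). Wells with no visible growth in the MIC assay spotted (10 μL) onto Skirrow agar. Plates incubated 72 h at 37 °C, microaerophilic, 100% humidity. MBC = concentration killing 99.9% of the initial inoculum. Triplicate, on at least three different days.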

Helicobacter pylori [3] = assay: Anti-bacterial activity against Helicobacter pylori Clinical isolate 23 measured after 72 hrs incubation by modified broth dilution method
Helicobacter pylori [4] = assay: Bactericidal activity against Helicobacter pylori Clinical isolate 23 measured after 72 hrs of incubation under microaerophilic conditions by modified broth dilution method; conditions: read-out: MBC99.9; how it was run: as §1
Helicobacter pylori [5] = assay: Anti-bacterial activity against Helicobacter pylori NCTC 11637 measured after 72 hrs incubation by modified broth dilution method
Helicobacter pylori [6] = assay: Bactericidal activity against Helicobacter pylori NCTC 11637 measured after 72 hrs of incubation under microaerophilic conditions by modified broth dilution method; conditions: read-out: MBC99.9; how it was run: as §1
Helicobacter pylori [7] = assay: Anti-bacterial activity against Helicobacter pylori Clinical isolate F4 measured after 72 hrs incubation by modified broth dilution method
Helicobacter pylori [8] = assay: Bactericidal against Helicobacter pylori Clinical isolate F4 measured after 72 hrs of incubation under microaerophilic conditions by modified broth dilution method; conditions: read-out: MBC99.9; how it was run: as §1
Helicobacter pylori [9] = assay: Anti-bacterial activity against Helicobacter pylori measured after 72 hrs incubation by modified broth dilution method
Helicobacter pylori [10] = assay: Bactericidal against Helicobacter pylori measured after 72 hrs of incubation under microaerophilic conditions by modified broth dilution method; conditions: for MBC: Helicobacter pylori, read-out: MBC99.9
How it was run: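 Wells with no visible growth in the MIC assay spotted (10 μL) onto Skirrow agar. Plates incubated 72 h at 37 °C, microaerophilic, 100% humidity. Triplicate, on at least three different days.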

SMILES | MIC (Helicobacter pylori [1]) | MBC (Helicobacter pylori [2]) | MIC (Helicobacter pylori [3]) | MBC (Helicobacter pylori [4]) | MIC (Helicobacter pylori [5]) | MBC (Helicobacter pylori [6]) | MIC (Helicobacter pylori [7]) | MBC (Helicobacter pylori [8]) | MIC50 (Helicobacter pylori [9]) | MIC90 (Helicobacter pylori [9]) | MBC90 (Helicobacter pylori [10]) | MBC (Helicobacter pylori [10])
COc1cc(C)c(/N=N/c2ccc([N+](=O)[O-])cc2)cc1C(C)C | > 128 µg/mL | > 128 µg/mL | > 128 µg/mL | > 128 µg/mL | > 128 µg/mL | > 128 µg/mL | > 128 µg/mL | > 128 µg/mL | > 128 µg/mL | > 128 µg/mL | >128 µg/mL | 
COc1ccc(/N=N/c2cc(C)c(O)cc2C(C)C)cc1 | 4 µg/mL (≈ 14.1 µM) | 4 µg/mL (≈ 14.1 µM) | 8 µg/mL (≈ 28.1 µM) | 8 µg/mL (≈ 28.1 µM) | 8 µg/mL (≈ 28.1 µM) | 8 µg/mL (≈ 28.1 µM) | 4 µg/mL (≈ 14.1 µM) | 4 µg/mL (≈ 14.1 µM) | 4 µg/mL (≈ 14.1 µM) | 8 µg/mL (≈ 28.1 µM) | 8 µg/mL (≈ 28.1 µM) | 
CC(=O)Oc1cc(C)c(/N=N/c2ccc([N+](=O)[O-])cc2)cc1C(C)C | 128 µg/mL (≈ 375 µM) | 128 µg/mL (≈ 375 µM) | 128 µg/mL (≈ 375 µM) | 128 µg/mL (≈ 375 µM) | > 128 µg/mL | > 128 µg/mL | > 128 µg/mL | > 128 µg/mL | 128 µg/mL (≈ 375 µM) | > 128 µg/mL | >128 µg/mL | 
C=CCc1cc(/N=N/c2cccc([N+](=O)[O-])c2)c(O)c(OC)c1 | 128 µg/mL (≈ 409 µM) | > 128 µg/mL | 128 µg/mL (≈ 409 µM) | 128 µg/mL (≈ 409 µM) | 128 µg/mL (≈ 409 µM) | 128 µg/mL (≈ 409 µM) | 128 µg/mL (≈ 409 µM) | 128 µg/mL (≈ 409 µM) | 128 µg/mL (≈ 409 µM) | > 128 µg/mL | >128 µg/mL | 
Cc1ccc(C(C)C)cc1O [CARVACROL] | 64 µg/mL (≈ 426 µM) | 64 µg/mL (≈ 426 µM) | 64 µg/mL (≈ 426 µM) | 64 µg/mL (≈ 426 µM) | 64 µg/mL (≈ 426 µM) | 64 µg/mL (≈ 426 µM) | 64 µg/mL (≈ 426 µM) | 64 µg/mL (≈ 426 µM) | 64 µg/mL (≈ 426 µM) | 64 µg/mL (≈ 426 µM) |  | 64 µg/mL (≈ 426 µM)
Cc1ccc(C(C)C)c(O)c1 [THYMOL] | 64 µg/mL (≈ 426 µM) | 64 µg/mL (≈ 426 µM) | 128 µg/mL (≈ 852 µM) | 128 µg/mL (≈ 852 µM) | 128 µg/mL (≈ 852 µM) | 128 µg/mL (≈ 852 µM) | 64 µg/mL (≈ 426 µM) | 64 µg/mL (≈ 426 µM) | 64 µg/mL (≈ 426 µM) | 128 µg/mL (≈ 852 µM) |  | 128 µg/mL (≈ 852 µM)
C=CCc1cc(/N=N/c2ccc([N+](=O)[O-])cc2)c(O)c(OC)c1 | 64 µg/mL (≈ 204 µM) | 64 µg/mL (≈ 204 µM) | 128 µg/mL (≈ 409 µM) | 128 µg/mL (≈ 409 µM) | 64 µg/mL (≈ 204 µM) | 64 µg/mL (≈ 204 µM) | 64 µg/mL (≈ 204 µM) | 128 µg/mL (≈ 409 µM) | 64 µg/mL (≈ 204 µM) | 128 µg/mL (≈ 409 µM) | 128 µg/mL (≈ 409 µM) | 
COc1cc(C=O)cc(/N=N/c2cccc([N+](=O)[O-])c2)c1O | 16 µg/mL (≈ 53.1 µM) | 16 µg/mL (≈ 53.1 µM) | 8 µg/mL (≈ 26.6 µM) | 8 µg/mL (≈ 26.6 µM) | 8 µg/mL (≈ 26.6 µM) | 8 µg/mL (≈ 26.6 µM) | 8 µg/mL (≈ 26.6 µM) | 16 µg/mL (≈ 53.1 µM) | 8 µg/mL (≈ 26.6 µM) | 16 µg/mL (≈ 53.1 µM) | 16 µg/mL (≈ 53.1 µM) | 
Cc1cc(/N=N/c2ccccc2Cl)c(C(C)C)cc1O | 4 µg/mL (≈ 13.9 µM) | 4 µg/mL (≈ 13.9 µM) | 4 µg/mL (≈ 13.9 µM) | 4 µg/mL (≈ 13.9 µM) | 4 µg/mL (≈ 13.9 µM) | 4 µg/mL (≈ 13.9 µM) | 2 µg/mL (≈ 6.93 µM) | 2 µg/mL (≈ 6.93 µM) | 4 µg/mL (≈ 13.9 µM) | 4 µg/mL (≈ 13.9 µM) | 4 µg/mL (≈ 13.9 µM) | 
Cc1ncc([N+](=O)[O-])n1CCO [METRONIDAZOLE] | 2 µg/mL (≈ 11.7 µM) | 2 µg/mL (≈ 11.7 µM) | 1 µg/mL (≈ 5.84 µM) | 1 µg/mL (≈ 5.84 µM) | 256 µg/mL (≈ 1500 µM) | 256 µg/mL (≈ 1500 µM) | 32 µg/mL (≈ 187 µM) | 32 µg/mL (≈ 187 µM) | 2 µg/mL (≈ 11.7 µM) | 256 µg/mL (≈ 1500 µM) | 256 µg/mL (≈ 1500 µM) | 
C=CCc1cc(/N=N/c2ccc(Cl)cc2Cl)c(O)c(OC)c1 | > 128 µg/mL | > 128 µg/mL | > 128 µg/mL | > 128 µg/mL | 128 µg/mL (≈ 380 µM) | 128 µg/mL (≈ 380 µM) | > 128 µg/mL | > 128 µg/mL | > 128 µg/mL | > 128 µg/mL | >128 µg/mL | 
C=CCc1ccc(O)c(OC)c1 [EUGENOL] | 64 µg/mL (≈ 390 µM) | 128 µg/mL (≈ 780 µM) | 64 µg/mL (≈ 390 µM) | 64 µg/mL (≈ 390 µM) | 32 µg/mL (≈ 195 µM) | 64 µg/mL (≈ 390 µM) | 64 µg/mL (≈ 390 µM) | 64 µg/mL (≈ 390 µM) | 64 µg/mL (≈ 390 µM) | 64 µg/mL (≈ 390 µM) | 64 µg/mL (≈ 390 µM) | 
COc1ccc(/N=N/c2cc(C(C)C)c(OC(C)=O)cc2C)cc1 | 128 µg/mL (≈ 392 µM) | 128 µg/mL (≈ 392 µM) | 64 µg/mL (≈ 196 µM) | 64 µg/mL (≈ 196 µM) | 128 µg/mL (≈ 392 µM) | 128 µg/mL (≈ 392 µM) | 64 µg/mL (≈ 196 µM) | 128 µg/mL (≈ 392 µM) | 64 µg/mL (≈ 196 µM) | 128 µg/mL (≈ 392 µM) | 128 µg/mL (≈ 392 µM) | 
COc1ccc(/N=N/c2cc(C(C)C)c(O)c(/N=N/c3ccc(OC)cc3)c2C)cc1 | 128 µg/mL (≈ 306 µM) | > 128 µg/mL | 128 µg/mL (≈ 306 µM) | > 128 µg/mL | > 128 µg/mL | > 128 µg/mL | 128 µg/mL (≈ 306 µM) | > 128 µg/mL | 128 µg/mL (≈ 306 µM) | > 128 µg/mL | >128 µg/mL | 
COc1ccc(/N=N/c2cc(C)c(O)c(/N=N/c3ccc(OC)cc3)c2C(C)C)cc1 | > 128 µg/mL | > 128 µg/mL | > 128 µg/mL | > 128 µg/mL | > 128 µg/mL | > 128 µg/mL | > 128 µg/mL | > 128 µg/mL | > 128 µg/mL | > 128 µg/mL | >128 µg/mL | 
